The source made the active and inactive calls. Unless noted, the rule behind the calls is not given here.
Legend:
[1] = target: Pantothenate synthetase (Mycobacterium tuberculosis (strain ATCC 25618 / H37Rv)) (UniProt P9WIL5); experiment: Coupled enzyme confirmation of inhibitors against recombinant Mtb PanC (AID 375); conditions: coupled enzyme assay; at 10 µM, stronger effect = higher value;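 note: 0% = full reaction with vehicle and 100% = no enzyme background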
[2] = Her2 expression decrease, cell viability multiplex – SKBR3 breast tumor cells, AlphaScreen, ATP viability, primary screen (AID 461;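 active = Her2 level under about 52% in both replicate screens, with viability over 70% of control, limit read from the data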;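 for Her2 level: lower value means less Her2 protein in the cells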;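 for viability: percent of carrier control wells set as 100% viability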); conditions: SKBR3 Her2 protein level, 18-24 h, measured here: SKBR3 viability, ATP luminescence, at 10 µM
[3] = target: Receptor tyrosine-protein kinase erbB-2 (Homo sapiens) (UniProt P04626); experiment: as above; conditions: 18-24 h, at 10 µM, stronger effect = lower value
Sequence of Receptor tyrosine-protein kinase erbB-2 (Homo sapiens) (P04626 whole entry, looked up): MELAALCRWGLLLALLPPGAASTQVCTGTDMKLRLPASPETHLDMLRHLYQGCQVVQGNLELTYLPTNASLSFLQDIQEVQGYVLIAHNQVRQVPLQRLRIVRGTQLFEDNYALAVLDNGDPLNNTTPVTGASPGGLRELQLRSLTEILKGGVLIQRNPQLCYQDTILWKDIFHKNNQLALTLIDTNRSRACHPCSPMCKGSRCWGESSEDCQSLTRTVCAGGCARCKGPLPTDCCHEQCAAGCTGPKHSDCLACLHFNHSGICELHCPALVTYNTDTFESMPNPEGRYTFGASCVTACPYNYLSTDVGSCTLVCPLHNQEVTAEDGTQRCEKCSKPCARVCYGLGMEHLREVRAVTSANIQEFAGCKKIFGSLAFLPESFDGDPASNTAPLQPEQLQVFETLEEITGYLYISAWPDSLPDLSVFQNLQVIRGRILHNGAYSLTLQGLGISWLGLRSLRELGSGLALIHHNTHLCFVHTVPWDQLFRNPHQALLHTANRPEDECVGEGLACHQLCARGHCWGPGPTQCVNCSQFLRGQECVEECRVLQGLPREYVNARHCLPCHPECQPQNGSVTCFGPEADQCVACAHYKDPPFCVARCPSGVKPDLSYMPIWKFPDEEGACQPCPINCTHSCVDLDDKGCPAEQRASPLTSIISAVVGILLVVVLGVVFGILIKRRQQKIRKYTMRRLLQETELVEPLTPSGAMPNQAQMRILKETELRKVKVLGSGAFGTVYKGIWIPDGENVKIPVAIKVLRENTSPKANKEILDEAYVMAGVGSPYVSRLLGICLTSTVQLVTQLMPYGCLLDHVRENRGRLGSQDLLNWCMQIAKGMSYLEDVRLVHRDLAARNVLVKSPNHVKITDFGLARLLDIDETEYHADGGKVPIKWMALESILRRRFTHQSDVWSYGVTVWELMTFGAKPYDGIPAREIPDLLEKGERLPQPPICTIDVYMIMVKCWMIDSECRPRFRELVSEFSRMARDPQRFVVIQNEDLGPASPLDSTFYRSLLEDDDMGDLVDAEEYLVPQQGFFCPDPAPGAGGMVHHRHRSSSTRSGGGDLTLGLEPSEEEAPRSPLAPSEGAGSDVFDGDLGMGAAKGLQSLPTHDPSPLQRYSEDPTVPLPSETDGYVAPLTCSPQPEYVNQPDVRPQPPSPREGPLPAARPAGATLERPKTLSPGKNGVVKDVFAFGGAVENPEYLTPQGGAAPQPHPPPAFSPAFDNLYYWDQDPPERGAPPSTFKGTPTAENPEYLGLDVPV

[4] = reduced viability of SK-BR-3 breast cancer cells – cell-based, 24 h, human, pilot screen (AID 572;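 active = viability at or below 10% of carrier control in both of two separate runs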;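 note: compound exposure lasted between 18 and 24 h rather than exactly 24 h; 100% = carrier-treated control wells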); conditions: SK-BR-3 viability, CellTiter-Glo luminescence, at 10 µM, stronger effect = lower value
[5] = HUVEC growth inhibition – cell-based, human, primary screen (AID 575;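 active = viability at or below 30% in both replicate assays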;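 note: 100% = median of untreated cell wells with 0.1% DMSO on each plate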); conditions: HUVEC proliferation, CellTiter-Glo luminescence, 72 h; at 10 µM; stronger effect = lower value
In short: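 Material: primary human umbilical vein endothelial cells / Schedule: 72 h exposure, 37 °C, 5% CO2, 30 min RT equilibration / Signal: ATP-based CellTiter-Glo luminescent read / Read-out basis: percent of median DMSO-control luminescence / Control set: 32 DMSO-only cell-control wells (high), 32 MePR drug-control wells (low) per plate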

[6] = H69AR cell proliferation blockers – human, duplicate replicates, primary screen (AID 580;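 active = viability at or under a set limit in both replicates, limit being median viability minus 3 SD, cut at about 48% in these data, passing the limit was not always enough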;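 note: 100% = mean luminescence of untreated wells and 0% = no signal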); conditions: H69AR lung tumor cells viability, ATP luminescence, 72 h; at 10 µM; stronger effect = lower value
[7] = MRP1 drug-resistance reversers in H69AR cells – cell-based, doxorubicin co-treatment, pilot screen (AID 601;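 active = viability loss from added drug above about 55%, and viability with drug at most 40%, in both replicates, limit read from the data, passing the limit was not always enough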); conditions: CellTiter-Glo, 72 h, at 10 µM; for differential viability (reversal): stronger effect = higher value
[8] = yeast transport mutant growth inhibition pilot in 384-well plates, post-Golgi transport modulator project (AID 636; in the data active = inhibition above about 31%); conditions: absorbance 615 nm, about 18 h, stronger effect = higher value
[9] = growth suppression of yeast trafficking mutant, preliminary HTS, modulators of trafficking downstream of Golgi apparatus project, 1536-format plate, OD 615 nm (AID 637; in the data active = inhibition above about 30%); conditions: yeast transport mutant growth, absorbance 615 nm, 18 h; stronger effect = higher value
[10] = H69AR cells + 2 uM doxorubicin, measured here: viability with 2 uM doxorubicin, stronger effect = lower value
[11] = H69AR cells, compound alone cytotoxicity

Sequence of Pantothenate synthetase (Mycobacterium tuberculosis (strain ATCC 25618 / H37Rv)) (P9WIL5 whole entry, looked up): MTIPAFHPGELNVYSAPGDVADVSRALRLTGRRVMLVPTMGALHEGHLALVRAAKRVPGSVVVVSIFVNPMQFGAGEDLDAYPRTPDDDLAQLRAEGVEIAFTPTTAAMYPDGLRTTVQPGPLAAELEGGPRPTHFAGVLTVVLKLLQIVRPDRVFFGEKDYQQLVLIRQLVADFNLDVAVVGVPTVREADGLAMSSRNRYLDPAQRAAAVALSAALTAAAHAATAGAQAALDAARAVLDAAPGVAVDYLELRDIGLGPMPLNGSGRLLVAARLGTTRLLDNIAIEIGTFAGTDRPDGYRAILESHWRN

Compound | inhibition [1] | viability [2] | Her2 level [3] | viability [4] | viability [5] | viability [6] | differential viability (reversal) ([7]; H69AR cells + 2 uM doxorubicin) | viability [7, 10] | viability [7, 11] | inhibition [8] | inhibition [9]
Cc1ccc(-n2c(O)c(C=NCCN3CCOCC3)c(=O)[nH]c2=O)cc1 | 3% (inactive) | 124% | 96.5% (inactive) | 124% (inactive) | 93.4% (inactive) | 102% (inactive) | 8.65% (inactive) | 93.5% | 102% | -5.2% (inactive) | 2.26% (inactive)
Cn1c(C(=O)N2CCC3(CC2)OCCO3)cc2c(=O)n(C)c3ccccc3c21 | 0% (inactive) | 108% | 82.5% (inactive) | 108% (inactive) | 80.2% (inactive) | 80.6% (inactive) | -5.79% (inactive) | 86.4% | 80.6% | -3.82% (inactive) | -5.45% (inactive)
C=CCn1c(O)c(C(C)=NCCCO)c(=O)[nH]c1=O | 0% (inactive) | 93% | 114% (inactive) | 93% (inactive) | 107% (inactive) | 94.3% (inactive) | 2.26% (inactive) | 92.1% | 94.3% | -4.94% (inactive) | -8.5% (inactive)
COCCOC(=O)C1=C(N)Oc2c(c(=O)oc3ccccc23)C1c1ccncc1 (centres undefined) | 10% (inactive) | 122% | 72% (inactive) | 122% (inactive) | 98.5% (inactive) | 92% (inactive) | 4.34% (inactive) | 87.7% | 92% | -2.76% (inactive) | -2.22% (inactive)
O=c1c2ccccc2nc(CSc2ncnc3nc[nH]c23)n1-c1ccccc1 | 0% (inactive) | 96% | 97.5% (inactive) | 96% (inactive) | 87.6% (inactive) | 80.9% (inactive) | -8.74% (inactive) | 89.6% | 80.9% | -1.92% (inactive) | -10.5% (inactive)
CCN1CCN(c2ncnc3ccc(Br)cc23)CC1 | 0% (inactive) | 100% | 110% (inactive) | 100% (inactive) | 59.2% (inactive) | 91.2% (inactive) | -8.96% (inactive) | 100% | 91.2% | -0.79% (inactive) | 5.25% (inactive)
CCNc1ccc(P(=S)(N(C)C)N(C)C)cc1 | 1% (inactive) | 91% | 93% (inactive) | 91% (inactive) | 115% (inactive) | 88.2% (inactive) | -16.7% (inactive) | 105% | 88.2% | -7.92% (inactive) | -4.6% (inactive)
CC(C)[C@@]1(NC(=O)[C@@H]2C=C3c4cccc5[nH]cc(c45)C[C@H]3N(C)C2)O[C@@]2(O)[C@@H]3CCCN3C(=O)[C@H](Cc3ccccc3)N2C1=O | 3% (inactive) |  |  | 103% (inactive) | 89% (inactive) | 90.5% (inactive) | -9.99% (inactive) | 101% | 90.5% | -0.13% (inactive) | 16.8% (inactive)
COC(=O)CC1(Cc2ccccc2)C(=O)NC(=O)NC1=O | 0% (inactive) | 92.5% | 96.5% (inactive) | 92.5% (inactive) | 86.8% (inactive) | 102% (inactive) | 13.1% (inactive) | 88.4% | 102% | -5.07% (inactive) | -0.98% (inactive)
CC[N+]1(C)CCCC(OC(=O)C(O)(c2ccccc2)c2ccccc2)C1 (centres undefined) | 0% (inactive) |  |  | 81% (inactive) | 76.8% (inactive) | 101% (inactive) | 11.1% (inactive) | 89.6% | 101% | -5.71% (inactive) | -3.67% (inactive)
O=C(O)c1nonc1-c1nonc1C(=O)O | 0% (inactive) | 99% | 114% (inactive) | 99% (inactive) | 100% (inactive) | 99% (inactive) | 1.51% (inactive) | 97.5% | 99% | -1.97% (inactive) | 6.39% (inactive)
C[N+]1(C)[C@@H]2CC(OC(=O)[C@H](CO)c3ccccc3)C[C@H]1[C@@H]1O[C@@H]12 (some centres undefined) | 0% (inactive) |  |  | 97% (inactive) | 101% (inactive) | 106% (inactive) | 8.56% (inactive) | 97.7% | 106% | -2.21% (inactive) | 8.67% (inactive)
C(#CCN1CCOCC1)COCC#Cc1ccccc1 | 0% (inactive) | 92.5% | 85.5% (inactive) | 92.5% (inactive) | 91.4% (inactive) | 101% (inactive) | 15.2% (inactive) | 85.3% | 101% | -5.41% (inactive) | 1.11% (inactive)
COc1ccc(OC)c(C2=NOC(C(=O)N3CCC4(CC3)OCCO4)C2)c1 (centres undefined) | 7% (inactive) | 106% | 99% (inactive) | 106% (inactive) | 103% (inactive) | 99% (inactive) | 13% (inactive) | 86% | 99% | -6.49% (inactive) | 0.5% (inactive)
CSc1ccc(C(=O)C(C)(C)N2CCOCC2)cc1 | 0% (inactive) | 106% | 107% (inactive) | 106% (inactive) | 112% (inactive) | 105% (inactive) | 18.2% (inactive) | 87.2% | 105% | -2.76% (inactive) | 6.56% (inactive)

Reference: PubChem BioAssay
